VIM-2 inh = blocks Pseudomonas aeruginosa VIM-2 metallo-beta-lactamase | purified VIM-2, nitrocefin hydrolysis, epi-absorbance fluorescence | inhibition, % at 5.6 µM | hit rate 0.89% among 290,000 | AID 1527;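 active = inhibition above the mean of all tested compounds plus 3 SD, cutoff set per screening run, cut at about 7.5% in these data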;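 note: red hydrolysis product quenches plate fluorescence so inhibitors raise well fluorescence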
IMP-1 inhibitor = blocks Pseudomonas aeruginosa IMP-1 metallo-beta-lactamase. purified IMP-1, nitrocefin hydrolysis, epi-absorbance fluorescence. inhibition, % at 5.6 µM. hit rate 0.45% among 290,000;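 active = inhibition above the mean plus 3 SD of all compounds in the same screening run, cut at about 4.5% in these data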
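System: purified IMP-1 / Input: IMP-1 dispensed at 0.2 nM / Medium: 50 mM HEPES pH 7.1, 50 µM ZnSO4, 0.05% Brij 35 / Timing: 15 min enzyme–compound preincubation, then 25 min nitrocefin reaction, 25 °C / Technique: plate fluorescence quenching by hydrolysis product, ex 480/em 530 nm / Repeats: singlicate testing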
MEKK2mut PB1 HTS = signal of MEK5 binding to mutant human MEKK2 PB1 domain; hit rate 0.35% among 290,000; percent response, % at 10 µM; bead flow cytometry, Alexa488-MEK5 binding to MEKK2 mutant; in the data active = percent response above about 24%, passing the limit was not always enough
MEKK3 PB1 HTS = raises or lowers MEK5 binding to the human MEKK3 PB1 domain; Q99759; bead-based flow cytometry, Alexa488-MEK5 binding to MEKK3; actives lie on both sides; 0 = blocked by unlabeled MEK5, 100 = vehicle; binding response (% of control), % at 10 µM; hit rate 1.4% among 290,000; AID 1529;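 active = binding response more than 3 SD above or below the average of its plate-row segment, actives on both sides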;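 note: Alexa488 bead fluorescence after subtracting the streptavidin-only scavenger bead signal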
Target sequence (Q99759 whole entry, looked up, the tested form may be a part): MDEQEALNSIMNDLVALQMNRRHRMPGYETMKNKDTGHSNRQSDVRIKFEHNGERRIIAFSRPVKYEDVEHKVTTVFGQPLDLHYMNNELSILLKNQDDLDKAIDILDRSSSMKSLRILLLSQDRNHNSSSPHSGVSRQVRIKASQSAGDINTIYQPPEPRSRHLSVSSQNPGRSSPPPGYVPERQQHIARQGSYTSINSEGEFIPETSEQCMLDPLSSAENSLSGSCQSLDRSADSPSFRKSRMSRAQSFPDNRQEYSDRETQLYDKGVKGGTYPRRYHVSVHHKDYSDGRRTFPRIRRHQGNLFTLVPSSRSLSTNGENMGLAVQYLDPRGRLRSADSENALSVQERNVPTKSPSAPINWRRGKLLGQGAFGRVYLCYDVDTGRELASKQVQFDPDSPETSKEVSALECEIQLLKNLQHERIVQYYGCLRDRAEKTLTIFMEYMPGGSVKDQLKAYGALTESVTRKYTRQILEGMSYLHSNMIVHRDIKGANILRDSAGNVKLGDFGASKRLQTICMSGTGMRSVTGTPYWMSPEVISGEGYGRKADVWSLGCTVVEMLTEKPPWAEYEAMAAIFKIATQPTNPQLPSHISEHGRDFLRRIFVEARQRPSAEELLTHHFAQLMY
MEKK2wt PB1 HTS = raises or lowers MEK5 binding to wildtype human MEKK2 PB1 domain; Q9Y2U5; bead flow cytometry, Alexa488-MEK5 binding to MEKK2 WT; actives lie on both sides; binding response (% of control), % at 10 µM; hit rate 1.1% among 290,000; in the data active = binding response below about 67% or above about 130%
MEKK2wt confirm = raises or lowers MEK5 binding to wildtype human MEKK2, retest | binding response (% of control), % at 10 µM | shares compounds with MEKK3 PB1 HTS | bead flow cytometry, Alexa488-MEK5 binding to MEKK2 WT; actives lie on both sides | hit rate 2.4% among 5,900; in the data active = binding response below about 16% or above about 210%; inactive = in between
MEKK2mut-MEK5 = signal of MEK5 binding to mutant human MEKK2, retest | shares compounds with MEKK3 PB1 HTS | bead flow cytometry, Alexa488-MEK5 binding to MEKK2 mutant | percent response, % at 10 µM | hit rate 2% among 5,900 | AID 1893; in the data active = percent response mostly above about 71%, no sharp cut-off; inactive = mostly below about 38%;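 note: higher means compound restores mutant binding toward wildtype level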
MEKK3 confirm = MEKK3-MEK5 PB1 inhibition, single concentration confirmation; shares compounds with MEKK3 PB1 HTS; bead flow cytometry, Alexa488-MEK5 binding to MEKK3; active compounds read low; binding response (% of control), % at 10 µM; hit rate 1.8% among 5,900; AID 1894;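 active = binding response below 72% of control, or above a set upper limit, though filed actives all read lower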;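 note: lower values mean stronger disruption of MEK5 binding to MEKK3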
Hits are given with their value; – = inactive; · = no result given; [ ] = dose if it differs, or a comment. In the library only some 3.4% were active in any assay of this set; here they are far more common.

SMILES | VIM-2 inh | IMP-1 inhibitor | MEKK2mut PB1 HTS | MEKK3 PB1 HTS | MEKK2wt PB1 HTS | MEKK2wt confirm | MEKK2mut-MEK5 | MEKK3 confirm
O=C(CNc1ccc2ccccc2c1)N/N=C/C=C/c1cccc([N+](=O)[O-])c1 | – | – | – | – | – | · | · | ·
COc1cc(C(C)=O)ccc1COc1ccc(C(=O)OCC(N)=O)cc1OC | – | – | – | 72.0[inhibitor] | – | – | – | –
CCOc1ccc(OCC)c(S(=O)(=O)n2ccnc2C)c1 | – | – | 25 | – | – | – | – | –
CCNC(=O)NC(=O)C(C)OC(=O)CCS(=O)(=O)c1ccc(C)cc1 (configuration not stated) | – | – | – | – | – | · | · | ·
COc1ccccc1NC(=S)N1C2CCC1CC(NC(=O)NC13CC4CC(CC(C4)C1)C3)C2 (configuration not stated) | – | – | – | – | – | · | · | ·
COCCCNC(=O)c1oc2ccc(S(=O)(=O)N3CCOCC3)cc2c1C | – | – | – | – | – | · | · | ·
Fc1ccc2nc3n(c2c1F)CCCCCC3 | – | – | – | – | – | · | · | ·
COc1cccc2c1cc1c(=O)n(CC(=O)NC3CCCCC3)nc(C)n12 | – | – | – | – | – | · | · | ·
CCN1CCN(c2cc(C)c3cc(NC(=S)NCCCN4CCc5ccccc5C4)ccc3n2)CC1 | – | – | – | – | 177 | – | – | –
CCc1nnc(NC(=O)c2ccc(S(=O)(=O)N3CCCc4ccccc43)cc2)o1 | – | – | – | – | – | · | · | ·
S=c1[nH]nc(-c2cccnc2)n1-c1ccccc1 | – | – | – | 80[inhibitor] | – | – | – | –
Cc1ccc(NC(=O)NCC2CCN(Cc3cccc(Cl)c3)CC2)cc1Cl | – | – | – | – | 182 | – | – | –
Cc1cc(C)cc(NC(=O)CN2CCC(NC(=O)c3ccccc3F)CC2)c1 | – | – | – | – | 135 | – | – | –
CC(C)N(C)C1CCN(C(=O)Nc2ccc(Cl)cc2)CC1 | – | – | – | – | – | · | · | ·
CCN(CC)CCCN(C(=O)c1ccc(F)cc1)c1nc(-c2ccc(OC)cc2)cs1 | – | – | 24 | – | 141 | – | – | –
COc1cccc(C2C(C#N)=C(N)Oc3cc(C)[nH]c(=O)c32)c1OC (configuration not stated) | – | – | · | · | · | · | · | ·
O=C1CC(SC(=Nc2ccccc2)Nc2ccccc2)C(=O)N1c1ccc(Cl)c(Cl)c1 (configuration not stated) | – | – | – | – | – | · | · | ·
COc1ccc(-c2cn3cc([N+](=O)[O-])ccc3n2)cc1OC | – | – | – | 75[inhibitor] | – | – | – | –
CC(=O)Nc1c(C)cc(OCC(=O)O)cc1C | – | – | – | – | – | · | · | ·
CCC(=O)c1ccc(OCC(O)CN2CCOCC2)cc1 (configuration not stated) | – | – | – | 2.0[inhibitor] | 2.0[inhibitor] | – | – | –
Cc1cccc(OCc2nnc(SCC(=O)NCCc3ccccc3)o2)c1 | – | – | – | – | -7.0[inhibitor] | – | – | –
CCCCNC(=S)NNC(=O)CCn1nc(C)c(Br)c1C | – | – | – | – | – | · | · | ·
CC1CCCN(C(=O)CN2C(=O)c3ccccc3C2=O)C1 (configuration not stated) | – | – | – | 29.0[inhibitor] | 13.0[inhibitor] | – | – | –
COc1cc(C(=O)Nc2ccccc2C(=O)NCc2cccnc2)cc(OC)c1OC | – | – | – | – | – | · | · | ·
OC(CNCc1ccco1)Cn1c2ccc(Br)cc2c2cc(Br)ccc21 (configuration not stated) | – | – | 47 | – | 216 | – | – | –
SMILES | VIM-2 inh | IMP-1 inhibitor | MEKK2mut PB1 HTS | MEKK3 PB1 HTS | MEKK2wt PB1 HTS | MEKK2wt confirm | MEKK2mut-MEK5 | MEKK3 confirm
CCC(c1nnnn1C1CCCC1)N1CCN(c2ccccc2F)CC1 (configuration not stated) | – | – | – | – | – | · | · | ·
C(#Cc1ccccc1)C[N+]1(CC#Cc2cccc3ccccc23)CCOCC1 | – | – | – | – | 154 | – | – | –
CCOC(=O)c1sc(NC(=O)c2cc3n(n2)C(C(F)(F)F)CC(c2ccccc2)N3)c(C(=O)OCC)c1C (configuration not stated) | – | – | – | 81[inhibitor] | – | – | – | –
O=C(NCc1ccco1)c1ccc(S(=O)(=O)N2CCCCC2)cc1 | – | – | – | 130.0 | – | – | – | –
O=c1cc2oc3cc(O)c(O)cc3c(-c3ccccc3O)c-2cc1O | – | – | – | – | – | · | · | ·
O=c1[nH]c2ccc(NC(=S)NC3CCCCC3)cc2[nH]1 | – | – | – | – | – | · | · | ·
CN1CCN(S(=O)(=O)c2ccc3c(c2)NC(=O)C2CCCN32)CC1 (configuration not stated) | – | – | – | – | – | · | · | ·
CCCCNCC(O)(c1ccc(Cl)cc1)c1ccc(Cl)cc1 | – | – | – | – | 146.0 | – | – | –
CC(C)(C)NC(=O)c1ccc2c(c1)C1C3CCC(C3)C1C(c1ccccc1)N2 (configuration not stated) | – | – | – | 198.0 | – | – | – | –
CN(C)CCCN(C(=O)COc1ccccc1)c1nc2c(F)cccc2s1 | – | – | – | – | – | · | · | ·
N=c1c2c(-c3ccccc3)c(-c3ccccc3)n(Cc3ccco3)c2ncn1Cc1ccccc1 | – | – | – | – | 156 | – | – | –

High-throughput results as filed in PubChem.
